Data set [1] concerns Candida albicans. As to the kind of experiment: microbe, parasite or virus in culture. The note with it: CAI-4, 12 h, read-out: ED50 (the source's name). The data set is classed as functional.
Data set [2] in a line: Lipophilicity, log D of the compound at pH 7.4. Type of data set: physicochemical. The note with it: buffer.
Data set [3] is described as follows: Growth inhibition of HEK293 cells after 24 hrs by MTT assay. The data set is classed as cell-based. The note with it: human, read-out: ED50. In a few lines:
(§1)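 HEK293 cells in DMEM (4.5 g/L glucose) with 10% FBS and 1% penicillin-streptomycin, seeded at 10⁵ cells/mL. Inhibitor from 10 mM stock diluted threefold across 10 wells; 37 °C for 24 or 96 h.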
On the technique in general: Tetrazolium dyes change colour on reduction, which living cells bring about.

Data set [4] deals with Bacillus subtilis. As to the kind of experiment: Antibacterial activity against Bacillus subtilis (Ehrenberg) Cohn ATCC 6051 assessed as growth inhibition in presence of HMBPP after 12 hrs. The data set is classed as functional, organism-based. The note with it: (Ehrenberg) Cohn ATCC 6051, 12 h. In a few lines: (§2)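 Rescue format: log-phase B. subtilis in LB with rescue agent(s) at 50 µM each, alone or as pairwise combinations of UP, MK-4, FPP or HMBPP. Inhibitor diluted threefold across 12 wells from a 100 µM–1 mM start; 37 °C, 200 rpm, 12 h. Growth inhibition read as OD600; ED50-based fold-rescue; duplicate.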

The test system of data set [5] is Bacillus subtilis. The data set is described as follows: Antibacterial activity against Bacillus subtilis (Ehrenberg) Cohn ATCC 6051 assessed as growth inhibition in presence of HMBPP and MK4 after 12 hrs. The data set is classed as functional, organism-based. Particulars: (Ehrenberg) Cohn ATCC 6051, 12 h. In a few lines: as §2
Data set [6] has as its system Bacillus subtilis. As to the kind of experiment: Antibacterial activity against Bacillus subtilis (Ehrenberg) Cohn ATCC 6051 assessed as growth inhibition in presence of FPP after 12 hrs. Type of data set: functional, organism-based. Particulars: (Ehrenberg) Cohn ATCC 6051, 12 h. In a few lines: as §2
In data set [7] the test system is Bacillus subtilis. The data set is described as follows: Antibacterial activity against Bacillus subtilis (Ehrenberg) Cohn ATCC 6051 in presence of 10% fetal bovine serum after 12 hrs. The data set is classed as functional. The note with it: (Ehrenberg) Cohn ATCC 6051, 12 h, read-out: ED50 (the source's name). In a few lines:
(§3)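 Log-phase B. subtilis diluted 500-fold into LB containing 0%, 4% or 10% fetal bovine serum. Inhibitor threefold serially diluted across 12 wells from a 100 µM–1 mM start; incubated 12 h at 37 °C with 200 rpm shaking; growth inhibition by OD600.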

The target of data set [8] is T1, Farnesyl pyrophosphate synthase (Homo sapiens, UniProt P14324).
T1 sequence (P14324 whole entry): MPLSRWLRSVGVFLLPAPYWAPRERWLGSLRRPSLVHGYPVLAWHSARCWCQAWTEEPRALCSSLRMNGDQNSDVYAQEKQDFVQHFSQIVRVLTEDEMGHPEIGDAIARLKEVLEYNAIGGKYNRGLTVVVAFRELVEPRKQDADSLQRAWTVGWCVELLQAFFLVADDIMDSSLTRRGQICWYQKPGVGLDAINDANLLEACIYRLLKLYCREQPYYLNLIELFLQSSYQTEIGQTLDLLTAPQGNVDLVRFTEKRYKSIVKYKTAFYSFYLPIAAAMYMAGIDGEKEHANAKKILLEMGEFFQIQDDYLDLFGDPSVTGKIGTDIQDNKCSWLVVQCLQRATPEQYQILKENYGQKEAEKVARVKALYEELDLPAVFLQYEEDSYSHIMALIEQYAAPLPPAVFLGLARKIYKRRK
As to the kind of experiment: Inhibition of human FPPS using IPP and GPP.

The test system of data set [9] is Bacillus subtilis. As to the kind of experiment: Antibacterial activity against Bacillus subtilis (Ehrenberg) Cohn ATCC 6051 assessed as growth inhibition in presence of FPP and UP after 12 hrs. Type of data set: functional, organism-based. The note with it: (Ehrenberg) Cohn ATCC 6051, 12 h. In a few lines:
as §2

The test system of data set [10] is Clostridioides difficile. As to the kind of experiment: Antibacterial activity against Clostridioides difficile ATCC 43255 after 48 hrs. Type of data set: functional. Particulars: ATCC 43255, 48 h. In a few lines: (§4)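 Grown anaerobically 48 h at 37 °C on brain heart infusion agar supplemented with yeast extract, L-cysteine, vitamin K1 and hemin. Inoculum set to a 0.5 McFarland standard, then diluted in supplemented BHI broth to ~5 × 10^5 CFU/mL. Broth dilution over 64–0.5 μM, incubated anaerobically 48 h at 37 °C. MIC read visually as lowest concentration inhibiting growth.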

In data set [11] the test system is Bacillus subtilis. The data set is described as follows: Antibacterial activity against Bacillus subtilis (Ehrenberg) Cohn ATCC 6051 assessed as growth inhibition in presence of decaprenyl phosphate after 12 hrs. Type of data set: functional, organism-based.
Data set [12] in a line: Growth inhibition of HEK293 cells after 96 hrs by MTT assay. Type of data set: cell-based. The note with it: human, read-out: ED50. In a few lines:
as §1

The test system of data set [13] is Clostridioides difficile. As to the kind of experiment: Antibacterial activity against Clostridioides difficile ATCC 1870 after 48 hrs. The note with it: ATCC 1870, 48 h. Type of data set: functional. In a few lines:
as §4

Data set [14] has as its target T1, Farnesyl pyrophosphate synthase. As to the kind of experiment: Inhibition of human FPPS using IPP and GPP as substrate. In a few lines: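 Expressed HsFPPS at 0.15 μM with 50 μM IPP and 50 μM GPP, 25°C, in 20 mM HEPES pH 7.5, 150 mM NaCl, 500 μM MgCl2. Enzyme preincubated 30 min at room temperature with serially diluted compound. Continuous MESG/PNP phosphate-release read-out, with pyrophosphatase added. At least 3 runs on different days; pooled data fitted by nonlinear regression for IC50.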

Data set [15] deals with Bacillus subtilis. As to the kind of experiment: Antibacterial activity against Bacillus subtilis (Ehrenberg) Cohn ATCC 6051 assessed as growth inhibition in presence of MK7 after 12 hrs. Type of data set: functional, organism-based.
For data set [16], the system named is Bacillus subtilis. The data set is described as follows: Antibacterial activity against Bacillus subtilis (Ehrenberg) Cohn ATCC 6051 in absence of fetal bovine serum after 12 hrs. The note with it: (Ehrenberg) Cohn ATCC 6051, 12 h, read-out: ED50 (the source's name). Type of data set: functional. In a few lines: as §3
The test system of data set [17] is Bacillus subtilis. The data set is described as follows: Antibacterial activity against Bacillus subtilis (Ehrenberg) Cohn ATCC 6051 after 12 hrs. The data set is classed as functional. Particulars: (Ehrenberg) Cohn ATCC 6051, 12 h, read-out: ED50 (the source's name). In a few lines:
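Log-phase LB culture (grown to OD600 ~0.3, then diluted 500-fold) exposed to two-fold serial dilutions of inhibitor starting at 100 µM–1 mM across 12 wells; 37 °C, 200 rpm shaking, 12 h. OD600 read and ED50 fitted; duplicate or triplicate.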

Data set [18] relates to Mycolicibacterium smegmatis. As to the kind of experiment: Antibacterial activity against Mycobacterium smegmatis MC2 155 ATCC 700084 after 48 hrs. The data set is classed as functional. Particulars: MC2 155 ATCC 700084, 48 h, read-out: ED50 (the source's name). In a few lines:
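Culture grown 36–48 h, diluted 1000-fold in Middlebrook 7H9 with 10% ADC, 0.5% glycerol, 0.05% Tween 80; inhibitors started at 100 µM–1 mM, threefold serial dilution across 10 wells; 37 °C, 200 rpm, 48 h; OD600 read-out.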

Data set [19] concerns Staphylococcus aureus. The data set is described as follows: Antibacterial activity against Staphylococcus aureus Newman after 12 hrs. Type of data set: functional. Particulars: read-out: ED50 (the source's name). In a few lines:
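Log-phase S. aureus culture in tryptic soy broth (OD600 ~0.3, then diluted 500-fold). Inhibitors two-fold serially diluted across 12 wells from a 100 µM–1 mM start; 37 °C, 200 rpm, 12 h; OD600 read for growth inhibition.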

Data set [20] deals with Bacillus anthracis. The data set is described as follows: Antibacterial activity against Bacillus anthracis Sterne after 12 hrs. Type of data set: functional. The note with it: read-out: ED50 (the source's name).
The nature of data set [21]: Binding affinity to Staphylococcus aureus HepPPS.

Each structure is given as a SMILES string. In brackets after ≈: the same amount, converted by molar mass. Activity calls are given as the source filed them. No cut-off for these calls is given here.

For `CCCCCCCCCCCCCCOc1cccc(O)c1C(=O)O`, the EC50 in [1] was more than 50 µg/mL.

As usually defined, the logD is lipophilicity at a set pH, counting ionised and neutral species. On to `CC(C)CCCC(C)c1cnc(NCC(P(=O)(O)O)P(=O)(O)O)s1` (stereo not given), for which the logD in [2] (read-out: logD) was -2.96.

Regarding `CC(C)CCCC(C)CCOc1ccc[n+](CC(O)(P(=O)([O-])O)P(=O)(O)O)c1` (stereo not given), in [3], the GI50 at 24 h is 1100 µM.

For the molecule `CCCCCCCCCCCCCc1ccc[n+](CC(P(=O)([O-])O)P(=O)(O)O)c1` (stereo not given), in [2] (read-out: logD), the logD is -3.65. The GI50 at 24 h in [3] is 48 µM.

Consider `CC(C)CCCC(C)CCOc1cccc(NCC(P(=O)(O)O)P(=O)(O)O)n1` (stereo not given), for which the pH-dependent lipophilicity (logD) in data set [2] (read-out: logD) was -2.24.

On to `O=P(O)(O)C(O)(Cc1cccc(-c2cccc3c2oc2ccccc23)c1)P(=O)(O)O`, for which the EC50 in data set [1] was more than 50 µg/mL.

For orientation: IC50 means the concentration needed to halve the response being measured. The term MIC denotes the lowest concentration found to suppress growth. A low value points to inhibition by little substance. Take `CC(C)CCCC(C)CCOc1ccc[n+](CC(P(=O)([O-])O)P(=O)(O)O)c1` (stereo not given): the 50% inhibitory concentration (IC50) in data set [4] came out at 2.1 µg/mL; in data set [5] it was 8.9 µg/mL; in data set [6], 3.5 µg/mL; in [8] it was 0.23 µM; in [9], 8.9 µg/mL; in data set [14] it was 0.23 µM. Also, the results for the EC50 in [7] and in data set [16] were 1.7 µg/mL and 1 µg/mL (≈ 2.36 µM), respectively. Moreover, the minimum inhibitory concentration (MIC) in [10] and in data set [13] was 6.8 µg/mL (≈ 16.1 µM) in each case. In addition, in data set [3], the GI50 at 24 h stood at 620 µM. Moreover, the outcome in data set [11] and in [15] was Active. The GI50 at 96 h in [12] worked out at 76 µM.

Regarding `CC(C)CCCC(C)CCOc1cc[n+](CC(P(=O)([O-])O)P(=O)(O)O)cc1` (stereo not given), the EC50 in [7] came to 28 µg/mL; in data set [16], 5.7 µg/mL (≈ 13.5 µM). In [2], this molecule returned a log distribution coefficient (logD) of -5.82. Moreover, the GI50 at 24 h in data set [3] is not below 1000 µM. The GI50 at 96 h in [12] worked out at 800 µM. Besides, it took 100 µM to reach half-maximal inhibition in [14] (IC50).

Regarding `CC(C)CCCC(C)CCCC(C)CCOc1ccc[n+](CC(P(=O)([O-])O)P(=O)(O)O)c1` (stereo not given), in data set [2] (read-out: logD), the logD is -3.48.

As to `CC(C)CCCC(C)CCCc1cccc(NCC(P(=O)(O)O)P(=O)(O)O)n1` (stereo not given), in data set [2] (read-out: logD), the logD was -2. Moreover, the GI50 at 24 h in data set [3] is 1100 µM. Moreover, the EC50 in data set [17] stood at 60 µM; in [18], 210 µM; in [19], 73 µM; in data set [20], 6.9 µM.

As to `CC(C)CCCC(C)CCCc1cc[n+](CC(P(=O)([O-])O)P(=O)(O)O)cc1` (stereo not given), the EC50 in [7] worked out at 78 µg/mL; in data set [16], 2.3 µg/mL (≈ 5.46 µM). For the same molecule, the pH-dependent lipophilicity (logD) in data set [2] is reported as -4.71. Also, the GI50 at 24 h in [3] is 700 µM. The GI50 at 96 h in data set [12] was more than 1000 µM.

Usually Kd stands for the concentration at which binding is half-saturated. Low readings indicate a tighter complex, high ones a looser complex. In [21], `CC(C)=CCC/C(C)=C/CC/C(C)=C/COP(=O)(O)OP(=O)(O)O` [FARNESYL DIPHOSPHATE] returned a dissociation constant (Kd) of 35 µM.

With `CC(C)CCCC(C)CCSc1cc[n+](CC(P(=O)([O-])O)P(=O)(O)O)cc1` (stereo not given), the logD in data set [2] is -5.08. In addition, the GI50 at 24 h in [3] was found to be 1000 µM.

In the case of `CC(C)CCCC(C)CCn1cc[n+](CC(P(=O)([O-])O)P(=O)(O)O)c1` (stereo not given), the GI50 at 24 h in data set [3] is 420 µM.

As for `CC(C)CCCC(C)CCOc1ccnc(NC(P(=O)(O)O)P(=O)(O)O)c1` (stereo not given), the logD in [2] (read-out: logD) is -1.63. Moreover, the GI50 at 24 h in data set [3] was determined as 1300 µM.

The record behind these values is ChEMBL document CHEMBL4480404, “Discovery of Lipophilic Bisphosphonates That Target Bacterial Cell Wall and Quinone Biosynthesis” (J Med Chem, 2019).
